MPTP block = mitochondrial permeability transition pore inhibitors, primary screen, biochemical, isolated mouse mitochondria, absorbance; Ca2+ swelling absorbance, 30 min; inhibition, % at 10 µM; actives 1.4% (n = 360,000); AID 602449, 2012;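 active means inhibition of 50% or more, scaled per plate between neutral and stimulator controls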
NR3A LBD binder = binders of NR3A ligand-binding domain, primary screen, biophysical, differential scanning fluorimetry, uHTS; actives 2.5% (n = 340,000); Tm shift relative to glycine control, % at 25 µM; NR3A LBD differential scanning fluorimetry, Tm shift; 0% = protein alone, 100% = glycine-bound protein; AID 1259313, 2017; Glutamate receptor ionotropic, NMDA 3A (GRIN3A) ligand-binding domain;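 active means melting temperature shift of at least 10% of the positive control shift, at one fixed dose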
SKN-1 block = suppressors of acrylamide-induced Pgst-4::GFP reporter in worms, primary screen, SKN-1 inhibitor project, whole organism, uHTS, GFP/RFP fluorescence ratio, strain VP596; actives 0.49% (n = 360,000); AID 624304, 2012; inhibition, % at 21.8 µM; C. elegans VP596 Pgst-4::GFP/RFP ratio, 24 h;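 active means interference check ratio from 0.5 to 1.5 plus GFP to RFP signal ratio inhibition reaching or exceeding a fixed threshold, cut at about 30% in these data, passing the limit was not always enough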
ADAM17 inh = ADAM17 inhibitors, primary screen, biochemical, QFRET. inhibition, % at 6.95 µM. AID 720648, 2013. actives 0.83% (n = 370,000). recombinant ADAM17, EDANS/DABCYL FRET peptide cleavage. Disintegrin and metalloproteinase domain-containing protein 17 (Homo sapiens), P78536;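 active means inhibition above the mean of compounds lying between control limits plus 3 SD, set per campaign, cut at about 8.5% in these data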
Target sequence (P78536 215-824 limits assumed): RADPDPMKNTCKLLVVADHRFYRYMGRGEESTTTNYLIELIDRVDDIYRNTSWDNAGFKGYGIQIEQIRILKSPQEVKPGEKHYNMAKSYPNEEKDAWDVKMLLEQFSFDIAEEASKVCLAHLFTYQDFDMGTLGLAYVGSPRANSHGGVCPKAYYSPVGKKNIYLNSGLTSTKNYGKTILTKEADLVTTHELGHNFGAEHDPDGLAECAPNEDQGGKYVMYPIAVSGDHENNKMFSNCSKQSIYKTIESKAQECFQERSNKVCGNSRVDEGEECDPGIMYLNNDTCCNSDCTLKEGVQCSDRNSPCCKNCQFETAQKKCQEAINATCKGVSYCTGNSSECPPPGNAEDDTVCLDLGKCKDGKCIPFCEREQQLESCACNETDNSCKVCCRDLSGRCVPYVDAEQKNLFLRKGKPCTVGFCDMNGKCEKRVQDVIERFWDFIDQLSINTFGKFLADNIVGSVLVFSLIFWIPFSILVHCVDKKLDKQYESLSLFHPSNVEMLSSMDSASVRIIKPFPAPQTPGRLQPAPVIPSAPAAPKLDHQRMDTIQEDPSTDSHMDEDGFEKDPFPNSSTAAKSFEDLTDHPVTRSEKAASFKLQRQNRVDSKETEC
MT1-MMP act inh = blockers of MT1-MMP proenzyme processing, primary screen, HT1080 RFP-PRO-GFP cells, GFP/RFP fluorescence; Matrix metalloproteinase-14 (Homo sapiens), P50281; actives 0.061% (n = 360,000); GFP/RFP ratio change, % at 20 µM; GFP/RFP ratio fluorescence, overnight; percent of plate control window, DMSO zero;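 active means GFP/RFP ratio change of at least 30% with cell ATP level not reduced by more than half and red fluorescence within 50% of control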
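Assay system: HT1080 RFP-PRO-GFP cells | Dosing: 20 µM single dose, 1% DMSO | Incubation: Cells overnight before dosing, compound overnight, 37 °C, 5% CO2 | Evaluation: GFP/RFP fluorescence ratio | Control set: DMSO-only wells and HT1080 RFP-L50D-GFP cell wells as references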
ADAM10 inh = human ADAM10 inhibitors, primary screen, biochemical, QFRET, HTS | inhibition, % at 7 µM | actives 0.62% (n = 370,000) | Disintegrin and metalloproteinase domain-containing protein 10 (Homo sapiens), O14672 | recombinant ADAM10, EDANS/DABCYL FRET peptide cleavage, 3 h;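 active means inhibition above a per-campaign cutoff equal to the mean of compounds falling between control-based bounds plus 3 SD, cut at about 20% in these data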
ADAM10 confirm = human ADAM10 inhibitors, confirmation, biochemical, QFRET, triplicate. shares compounds with ADAM10 inh. ADAM10 QFRET peptide cleavage, EDANS fluorescence. inhibition, % at 6.95 µM. actives 1% (n = 2,100);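 active means inhibition above about 20% chosen separately for each screening run, limit read from the data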
ADAM17 ctr = ADAM17 inhibitors, counter-screen for ADAM10 exosite inhibitor project, biochemical, QFRET, high throughput. actives 0.5% (n = 2,100). ADAM17 QFRET peptide cleavage, EDANS fluorescence. shares compounds with ADAM10 inh. inhibition, % at 6.95 µM;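 active means mean triplicate inhibition above the solvent-only control wells' mean plus 3 SD, cut at about 12% in these data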
ADAM10 ctr = ADAM10 inhibitors, counter-screen for ADAM17 exosite inhibitor project, biochemical, FRET, human ADAM10 | recombinant ADAM10, EDANS/DABCYL FRET peptide cleavage, 3 h | actives 47% (n = 2,900) | shares compounds with ADAM17 inh | inhibition, % at 6.95 µM;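 active means mean inhibition over the triplicate runs exceeds the activity threshold set in the earlier primary screen, cut at about 20% in these data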
ADAM17 confirm = ADAM17 inhibitors, hit retest, confirmation, biochemical, QFRET peptide cleavage; shares compounds with ADAM17 inh; inhibition, % at 6.95 µM; actives 65% (n = 2,900); recombinant ADAM17, EDANS/DABCYL QFRET peptide cleavage;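 active means mean inhibition across replicates above the hit cutoff set in the primary screen, cut at about 8.5% in these data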
Each line names hits and unclear results; the compound was inactive in the other large screens (follow-up assays come after a bar, where shown). Shown are actives, neighbours in structure and some others; about 4.7% of the full set was active somewhere.

COc1ccccc1OCC(=O)Nc1ccc(NC(=O)COc2ccccc2OC)cc1	none
COC(=O)[C@]12C[C@H](CC(=O)NCc3cccc(C(F)(F)F)c3)C(=O)N(Cc3ccco3)C1=C[C@H](C(C)C)O[C@@H]2C1CC1	ADAM17 inh 12, ADAM10 inh 24 (no result: MPTP block, NR3A LBD binder, SKN-1 block, MT1-MMP act inh) | ADAM10 confirm inactive | ADAM17 ctr inactive | ADAM10 ctr 49 | ADAM17 confirm 24
CC(C)(C)OC(=O)N1CCC(N[C@@H](Cc2c[nH]c3ccccc23)C(=O)NCCc2c[nH]c3ccccc23)(C(=O)NC2CCCCC2)CC1	ADAM17 inh 9.2, ADAM10 inh 25.6 (no result: MPTP block, NR3A LBD binder, SKN-1 block, MT1-MMP act inh) | ADAM10 confirm inactive | ADAM17 ctr inactive | ADAM10 ctr 28.5 | ADAM17 confirm 14.8
Cc1ccc(-c2cc(C(F)(F)F)n3ncc(C(=O)N4CCCc5ccccc54)c3n2)cc1	none
Cc1cccc2cc(CN(Cc3ccco3)C(=O)Nc3cccc(C#N)c3)c(Cl)nc12	ADAM17 inh 9.9, ADAM10 inh 29 | ADAM10 confirm inactive | ADAM17 ctr inactive | ADAM10 ctr 42 | ADAM17 confirm 23
O=C(NCC(c1ccccc1)c1ccccc1)[C@H](Cc1c[nH]c2ccccc12)NC1(C(=O)NC2CCCCC2)CCC1	ADAM17 inh 13.8, ADAM10 inh 24.4 (no result: MPTP block, NR3A LBD binder, SKN-1 block, MT1-MMP act inh) | ADAM10 confirm inactive | ADAM17 ctr inactive | ADAM10 ctr 34.2 | ADAM17 confirm 23.8
Cc1cc(NC(=O)Nc2cccc(F)c2)n(-c2ccccc2)n1	none (no result: MPTP block, NR3A LBD binder, SKN-1 block, MT1-MMP act inh)
O=C(CN1C(=O)NC2(CCCCC2)C1=O)Nc1cccc2ncccc12	none
COc1cc(O)c(CC=C(C)C)c(O)c1C(=O)CCc1ccc(O)cc1	NR3A LBD binder 19, ADAM17 inh 12, ADAM10 inh 24 | ADAM10 confirm inactive | ADAM17 ctr inactive | ADAM10 ctr 52 | ADAM17 confirm 26
O=C(Nc1ccc(F)c(Cl)c1)c1cc(C2CCCN(S(=O)(=O)c3cccc4cccnc34)C2)on1 (configuration not stated)	ADAM17 inh 11.7, ADAM10 inh 25.3 (no result: NR3A LBD binder) | ADAM10 confirm inactive | ADAM17 ctr inactive | ADAM10 ctr 25.3 | ADAM17 confirm 13.3
CN(CC(=O)Nc1cccc(F)c1)C(=O)c1cccc(S(=O)(=O)N2CCN(c3ccc(F)cc3)CC2)c1	ADAM17 inh 14.8, ADAM10 inh 20.0 | ADAM10 confirm inactive | ADAM17 ctr inactive | ADAM10 ctr 22.7 | ADAM17 confirm 10.4
O=C(Nc1cccc2ccccc12)c1ccc(OC(=S)N2CCOCC2)cc1	ADAM17 inh 9.7, ADAM10 inh 21 | ADAM10 confirm inactive | ADAM17 ctr inactive | ADAM10 ctr inactive | ADAM17 confirm 11
Cc1ccc(CNC(=O)O[C@H]2CC[C@@]34CCCN3C(=O)CCC[C@H]4C2)cc1	none (no result: MPTP block, NR3A LBD binder, SKN-1 block, MT1-MMP act inh)
O=C(CN1CCN(c2ccccc2O)CC1)Nc1cc(S(=O)(=O)N2CCCC2)ccc1Cl	ADAM17 inh 8.9, ADAM10 inh 28.8 | ADAM10 confirm inactive | ADAM17 ctr inactive | ADAM10 ctr inactive | ADAM17 confirm 10.6
CC(C)(C)OC(=O)NCCc1nnc(SCc2ccc(Cl)cc2Cl)o1	none
COc1ccc(OC)c(NC(=O)COC(=O)Cc2ccc(-c3ccccc3)cc2)c1	ADAM17 inh 14.9, ADAM10 inh 27.7 | ADAM10 confirm inactive | ADAM17 ctr inactive | ADAM10 ctr inactive | ADAM17 confirm 12.6
CCOC(=O)c1c(C)[nH]c(C)c1S(=O)(=O)N1CCN(c2cccc(C)c2)C(C)C1 (configuration not stated)	ADAM17 inh 9.1, ADAM10 inh 20.2 | ADAM10 confirm inactive | ADAM17 ctr inactive | ADAM10 ctr inactive | ADAM17 confirm inactive
CC(=O)c1ccc(OCC(=O)NC2CCCCCC2)cc1	none
COC(=O)[C@]12C[C@H](CC(=O)NCc3cccc(C(F)(F)F)c3)C(=O)N(CCc3ccc(OC)c(OC)c3)C1=C[C@H](C1CCCC1)O[C@@H]2C	ADAM17 inh 9.0, ADAM10 inh 28 (no result: MPTP block, NR3A LBD binder, SKN-1 block, MT1-MMP act inh) | ADAM10 confirm inactive | ADAM17 ctr inactive | ADAM10 ctr 27 | ADAM17 confirm 12
CC(C)(N[C@@H](Cc1c[nH]c2ccccc12)C(=O)NCC(c1ccccc1)c1ccccc1)C(=O)NC1CCCCC1	ADAM17 inh 9.9, ADAM10 inh 21.1 (no result: MPTP block, NR3A LBD binder, SKN-1 block, MT1-MMP act inh) | ADAM10 confirm inactive | ADAM17 ctr inactive | ADAM10 ctr 39.8 | ADAM17 confirm 18.6
CCCOc1ccc(C(=O)NNC(=O)CCNC(=O)c2ccco2)cc1OC	none
COc1ccc(NC(=O)Cn2nnc(-c3ccccc3N)n2)cc1OC	none
CCSC1=NCCN1S(=O)(=O)c1ccc2ccccc2c1	none
CC[C@@]12C(=O)N(c3cccc(Br)c3)C(=O)N1[C@H](c1ccc(F)cc1)[C@@H]1C(=O)N(C3CCCCC3)C(=O)[C@@H]12	ADAM17 inh 10.7, ADAM10 inh 25.6 | ADAM10 confirm inactive | ADAM17 ctr inactive | ADAM10 ctr 19.9 | ADAM17 confirm 14.2
CC(C)C[C@H]1COc2cc(N3CCSCC3)ccc2S(=O)(=O)N1	none (no result: NR3A LBD binder)
